Laboratory results reported in ChEMBL document CHEMBL1177774, “2-Aryl-4,5,6,7-tetrahydro-1,3-benzothiazol-7-ols as a class of antitumor agents selectively active in securin(-/-) cells” (Bioorg Med Chem Lett, 2010).

Columns and labels:
Type in all cases: functional, cell-based
HCT-116 [1] = assay: Cytotoxicity against human HCT116 cells after 2 days by sulforhodamine B assay; details: HCT-116, 48 h
Outline: (§1)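 Cells kept in RPMI 1640 with 10% fetal bovine serum and 50 µg/ml gentamicin, 37 °C, humidified, 5% CO2. Plated in 96-well plates; compound dilutions added next day (final 2 nM to 200 µM), then 2 days culture before survival read-out. 10 concentrations, in triplicate (some in duplicate); repeat values agreed on average within 40%.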

HCT-116 [2] = assay: Cytotoxicity against human HCT116-D8 securin -/- cells after 2 days by sulforhodamine B assay; details: HCT-116, 48 h; outline: as §1
[3] = Cytotoxicity against human HCT116-F3 securin -/- cells after 2 days by sulforhodamine B assay; details: 48 h; outline: as §1
MCF-10A = assay: Cytotoxicity against human MCF10A cells after 2 days by sulforhodamine B assay; details: 48 h; outline: as §1
MCF7 = assay: Cytotoxicity against human MCF7 cells after 2 days by sulforhodamine B assay; details: MCF7, 48 h; outline: as §1
MDA-MB-361 = assay: Cytotoxicity against human MDA-MB-361 cells after 2 days by sulforhodamine B assay; details: MDA-MB-361, 48 h; outline: as §1

Row | SMILES | IC50 (HCT-116 [1]) | IC50 (HCT-116 [2]) | IC50 [3] | IC50 (MCF-10A) | IC50 (MCF7) | IC50 (MDA-MB-361)
1 | CN(C)c1ccc(-c2nc3c(s2)C(O)CCC3)c(CO)c1 (stereo unspecified) | 78000 nM | 60 nM | 60 nM | > 100000 nM | 360 nM | 420 nM
2 | OCc1cc(N2CCCC2)ccc1-c1nc2c(s1)C(O)CCC2 (stereo unspecified) | 21000 nM | 42 nM | 44 nM | 17000 nM | 56 nM | 32 nM
3 | CN(C)c1ccc(-c2nc3c(s2)C(O)CNC3)cc1 (stereo unspecified) | 121000 nM | 1330 nM | 1630 nM | 70200 nM | 1600 nM | 170 nM
4 | OC1CNCc2nc(-c3ccc(N4CCCC4)cc3)sc21 (stereo unspecified) | 25000 nM | 730 nM | 1070 nM | 27800 nM | 1530 nM | 140 nM
5 | CN(C)c1ccc(-c2nc3c(s2)C(O)CNC3)c(CO)c1 (stereo unspecified) | > 100000 nM | 100 nM | 100 nM | 70000 nM | 31 nM | 22 nM
6 | OCc1cc(N2CCCC2)ccc1-c1nc2c(s1)C(O)CNC2 (stereo unspecified) | > 100000 nM | 70 nM | 60 nM | > 100000 nM | 13 nM | 20 nM
7 | OC1CCCc2nc(-c3ccc(N4CCCC4)cc3)sc21 (stereo unspecified) | > 100000 nM | 1530 nM | 2800 nM | > 100000 nM | 8700 nM | 200 nM
8 | CN(C)c1ccc(-c2nc3c(s2)[C@@H](O)CCC3)cc1 | > 100000 nM | 20000 nM | 46000 nM | > 100000 nM | 3300 nM | –
9 | CN(C)c1ccc(-c2nc3c(s2)C(O)CCC3)cc1 (stereo unspecified) | > 150000 nM | 1500 nM | 3000 nM | > 150000 nM | 1170 nM | 830 nM
10 | Cc1cc(N(C)C)ccc1-c1nc2c(s1)[C@H](O)CCC2 | > 100000 nM | 270 nM | 230 nM | > 100000 nM | 730 nM | 83 nM
11 | Cc1cc(N(C)C)ccc1-c1nc2c(s1)[C@@H](O)CCC2 | 127000 nM | 560 nM | 1160 nM | > 100000 nM | 2150 nM | 160 nM
12 | CN(C)c1ccc(-c2nc3c(s2)[C@H](O)CCC3)cc1 | 114000 nM | 850 nM | 1430 nM | > 100000 nM | 1450 nM | 200 nM
